Data: ChEMBL document CHEMBL4004841, “6-Cyclohexylmethyl-3-hydroxypyrimidine-2,4-dione as an inhibitor scaffold of HIV reverase transcriptase: Impacts of the 3-OH on inhibiting RNase H and polymerase” (Eur J Med Chem, 2017)
The source made the active and inactive calls. The calls are words filed in the database; no cut-off is given here.

Tests used:
[1] = Inhibition of RNase H activity of full length HIV reverse transcriptase using RNA-DNA duplex HTS-1 substrate; parameters: species or system Human immunodeficiency virus
[2] = Inhibition of HIV reverse transcriptase polymerase activity assessed as reduction in dNTP incorporation using 100 nucleotide DNA/18 nucleotide DNA as template/primer measured after 30 mins; parameters: species or system Human immunodeficiency virus
Procedure, shortened: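 20 nM full-length RT with 40 nM template/primer (18-nt DNA primer on 100-nt DNA template) and 10 μM dNTPs in 50 mM Tris pH 7.8, 50 mM NaCl, 1% DMSO, rising compound concentrations; started with 6 mM MgCl2, 30 min at 37 °C, stopped with 100 mM EDTA. Mean ± standard deviation, ≥2 independent experiments.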

[3] = Inhibition of strand transfer activity of HIV integrase expressed in Escherichia coli using 5'-[32P]-labeled oligonucleotide substrate after 60 mins by PAGE analysis; parameters: species or system Human immunodeficiency virus
Procedure, shortened: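 Recombinant IN (400 nM), purified with 10% glycerol in buffers, with 20 nM 5'-[32P] oligonucleotide substrate and inhibitor dilutions in 50 mM MOPS pH 7.2, 7.5 mM MgCl2, 14.3 mM 2-mercaptoethanol, 37 °C for 60 min; 10% DMSO controls. Products resolved on 20% polyacrylamide–7 M urea gels, quantified by phosphorimaging densitometry; IC50 by logistic nonlinear regression.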

[4] = system: Human immunodeficiency virus 1; test: Antiviral activity against HIV1 infected in human P4R5 cells assessed as reduction in viral infection preincubated with cells for 24 hrs followed by viral infection measured after 48 hrs by fluorescence based beta-galactosidase reporter gene assay; type: functional, cell-based; settings: Human immunodeficiency virus 1, P4/R5
Procedure, shortened: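 P4R5 indicator cells at 4 × 10^3 per well in DMEM/10% FBS with puromycin (1 μg/ml). Cells pretreated with 1% DMSO or varying drug concentrations for 24h, infected with HIV at MOI 1.25, then incubated 48h. Read-out: lysis, MUG substrate, 4-MU fluorescence (ex 365 nm, em 446 nm). Dose-response; mean ± SD from at least two independent experiments.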

[5] = Cytotoxicity against human P4R5 cells; type: cell-based
[6] = system: Human immunodeficiency virus 1; test: Antiviral activity against HIV1 infected in human CEM-SS cells assessed as reduction in virus-induced cytopathic effect after 6 days by MTS assay; type: functional, cell-based; settings: Human immunodeficiency virus 1, CEM-SS, 144 h
Procedure, shortened: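 CEM-SS cells mixed with pre-titered HIV-1 IIIB and compound, incubated 6 days; virus titer set so virus-control wells lose 70–95% viability. Cell, virus, compound-toxicity and compound-only colorimetric controls on each plate; AZT positive control. Viability by MTS; EC50 derived; mean ± standard deviation from at least two independent experiments.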

[7] = system: Human immunodeficiency virus type 1 reverse transcriptase (Human immunodeficiency virus 1), Q72547 [Y181C]; test: Inhibition of polymerase activity of HIV reverse transcriptase Y181C mutant assessed as reduction in dNTP incorporation up to 10 uM using 100 nucleotide DNA/18 nucleotide DNA as template/primer measured after 30 mins
Procedure, shortened: (§1)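 Mutant RT (20 nM) with 40 nM 18-nt DNA primer annealed to 100-nt DNA template and 10 μM dNTPs, in 50 mM Tris pH 7.8, 50 mM NaCl, 1% DMSO, with increasing compound up to 10 μM. Started with 6 mM MgCl2, run 30 min at 37 °C, stopped with 100 mM EDTA; DNA extension measured.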

[8] = system: Human immunodeficiency virus type 1 reverse transcriptase (Human immunodeficiency virus 1), Q72547 [K103N]; test: Inhibition of polymerase activity of HIV reverse transcriptase K103N mutant assessed as reduction in dNTP incorporation up to 10 uM using 100 nucleotide DNA/18 nucleotide DNA as template/primer measured after 30 mins; procedure, shortened: as §1

| Compound | IC50 [1] [µM] | IC50 [2] [µM] | IC50 [3] [µM] | EC50 [4] [µM] | CC50 [5] [µM] | EC50 [6] [µM] | inhibition [7] | inhibition [8] |
| --- | --- | --- | --- | --- | --- | --- | --- | --- |
| Cc1c(CC2CCCCC2)n(COCc2ccccc2)c(=O)n(O)c1=O | 3.1 | > 10 | > 100 | > 15 | > 100 | – | – | – |
| Cc1c(CC2CCCCC2)n(COCc2cccc(Cl)c2F)c(=O)n(O)c1=O | 2.2 | > 10 | > 100 | > 15 | > 100 | – | – | – |
| CCc1c(CC2CCCCC2)n(COCc2cccc(Cl)c2F)c(=O)n(O)c1=O | 1.1 | 6.5 | > 100 | 0.42 | > 100 | 1.8 | – | – |
| CCc1c(CC2CCCCC2)n(COCc2ccccc2)c(=O)[nH]c1=O | > 10 | 0.22 | – | 0.0062 | > 50 | – | – | – |
| CC(C)c1c(CC2CCCCC2)n(COCc2ccc(F)cc2)c(=O)n(O)c1=O | 2.7 | 9.9 | > 100 | 2.4 | > 100 | – | – | – |
| CCc1c(CC2CCCCC2)n(COCc2ccc(F)c(F)c2)c(=O)[nH]c1=O | > 10 | 0.82 | – | 0.014 | 29 | – | – | – |
| CCc1c(CC2CCCCC2)n(COCc2ccc(C(F)(F)F)cc2)c(=O)[nH]c1=O | > 10 | 0.81 | – | 0.039 | 28 | – | – | – |
| Cc1c(CC2CCCCC2)n(COCc2ccccc2)c(=O)[nH]c1=O | > 10 | 6.8 | – | 0.065 | > 100 | – | – | – |
| CCc1c(CC2CCCCC2)n(COCc2ccc(F)cc2)c(=O)[nH]c1=O | > 10 | 0.48 | – | 0.0075 | 42 | – | – | – |
| CCc1c(CC2CCCCC2)n(COCc2ccc(C)cc2)c(=O)n(O)c1=O | 2.1 | 6.5 | > 100 | 0.43 | > 100 | – | – | – |
| CC(C)c1c(CC2CCCCC2)n(COCc2ccccc2)c(=O)n(O)c1=O | 5.2 | 0.45 | > 100 | 0.026 | > 100 | – | inactive | inactive |
| CC(C)c1c(CC2CCCCC2)n(COCc2ccccc2)c(=O)[nH]c1=O | > 10 | 0.085 | – | 0.0052 | 23 | – | – | – |
| Cc1c(CC2CCCCC2)n(COCc2cccc(Cl)c2F)c(=O)[nH]c1=O | > 10 | 10 | – | 0.83 | 38 | – | – | – |
| CC(C)c1c(CC2CCCCC2)n(COCc2ccc(F)cc2)c(=O)[nH]c1=O | > 10 | 0.3 | – | 0.0072 | 31 | – | – | – |
| CCc1c(CC2CCCCC2)n(COCc2ccc(F)cc2)c(=O)n(O)c1=O | 5.8 | 1.5 | > 100 | 0.039 | > 100 | 0.32 | – | – |
| CCc1c(CC2CCCCC2)n(COCc2cccc(Cl)c2F)c(=O)[nH]c1=O | > 10 | 1.5 | – | 0.048 | 32 | – | – | – |
| Cc1c(CC2CCCCC2)n(COCCc2ccc(F)cc2)c(=O)[nH]c1=O | > 10 | > 10 | – | 5.3 | 56 | – | – | – |
| CCc1c(CC2CCCCC2)n(COCc2ccc(C(F)(F)F)cc2)c(=O)n(O)c1=O | 10 | 7 | > 100 | 2.4 | > 100 | – | – | – |
| CCc1c(CC2CCCCC2)n(COCc2ccccc2)c(=O)n(O)c1=O | 5.5 | 2.3 | > 100 | 0.059 | > 100 | 0.56 | – | – |
| Cc1c(CC2CCCCC2)n(COCc2ccc(F)c(F)c2)c(=O)n(O)c1=O | 4.6 | 10 | > 100 | > 15 | > 100 | – | – | – |
| Cc1c(CC2CCCCC2)n(COCc2ccc(C(F)(F)F)cc2)c(=O)n(O)c1=O | 7.6 | 10 | > 100 | > 15 | > 100 | – | – | – |
| Cc1c(CC2CCCCC2)n(COCc2ccc(F)c(F)c2)c(=O)[nH]c1=O | > 10 | 10 | – | 0.21 | 65 | – | – | – |
| Cc1c(CC2CCCCC2)n(COCCc2ccc(F)cc2)c(=O)n(O)c1=O | 3.9 | > 10 | > 100 | 10 | > 100 | – | – | – |
| Cc1c(CC2CCCCC2)n(COCc2ccc(C(F)(F)F)cc2)c(=O)[nH]c1=O | > 10 | 10 | – | 0.8 | > 100 | – | – | – |
| CCc1c(CC2CCCCC2)n(COCc2ccc(C)cc2)c(=O)[nH]c1=O | > 10 | 0.36 | – | 0.011 | 30 | – | – | – |
| CCc1c(CC2CCCCC2)n(COCc2ccc(F)c(F)c2)c(=O)n(O)c1=O | 1.7 | > 10 | > 100 | 4.1 | > 100 | – | – | – |
| CC(C)c1c(Cc2ccccc2)n(COCc2ccccc2)c(=O)[nH]c1=O | > 10 | 0.42 | – | 0.011 | 58 | – | – | – |
